This is a sample that favours compounds with a hit; in the whole collection about 4.8% have one here.
GPR7 antagonist: GPR7 receptor antagonists, primary screen, cell-based, fluorescence, single concentration; Neuropeptides B/W receptor type 1 (Homo sapiens), P48145; GPR7-expressing cells, fluorescence antagonist assay; inhibition, % at 4.4 µM; 290,000 tested, 1.1% active; AID 1861, 2009; in the data active = inhibition above about 16%, passing the limit was not always enough;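 also: cells stimulated with the agonist NPW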
Target sequence (P48145 whole entry, looked up): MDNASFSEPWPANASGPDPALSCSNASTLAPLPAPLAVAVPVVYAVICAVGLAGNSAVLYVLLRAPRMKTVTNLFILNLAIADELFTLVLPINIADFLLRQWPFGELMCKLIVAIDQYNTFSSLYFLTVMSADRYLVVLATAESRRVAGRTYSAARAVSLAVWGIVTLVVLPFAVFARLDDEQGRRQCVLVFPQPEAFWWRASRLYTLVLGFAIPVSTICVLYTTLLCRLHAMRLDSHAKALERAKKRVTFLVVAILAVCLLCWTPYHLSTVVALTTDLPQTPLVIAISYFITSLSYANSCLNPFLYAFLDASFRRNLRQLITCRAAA
697 NFkB inh: inhibitors of PMA/ionomycin-induced NF-kB reporter, 697 cells, primary screen, B-cell NF-kB inhibitor project, cell-based, luminescence, uHTS; 697 B-cell NF-kB luciferase reporter, 16 h; inhibition, % at 4 µM; 330,000 tested, 0.33% active; in the data active = inhibition above about 35%
HSF-1 act: HSF-1 activators, primary screen, NIH3T3-HGL cells, MG132 stress, luminescence, single point | NIH3T3-HGL HSF-1 luciferase reporter, 8 h; 100% = twice DMSO control signal | activation, % at 9 µM | 300,000 tested, 1.7% active;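 active = mean replicate activation of at least 50% with a set share of replicates each reaching 50%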
T cruzi repl: inhibitors of intracellular T. cruzi growth, primary screen, luminescence, NIH3T3 host cells | AID 1885, 2009 | 300,000 tested, 1.4% active | inhibition, % (test concentration not listed) | T. cruzi beta-gal in NIH3T3, 90 h;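 active = mean inhibition across valid replicates above about 55%, limit read from the data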;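 also: signal also drops with host cell toxicity which is not excluded here; higher percent means less beta-gal luminescence so fewer parasites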
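Test system: β-gal T. cruzi (Tulahuen C4) inside NIH/3T3 cells / Quantity: 5,000 cells/well / Measured by: luminescence from GalScreen with 0.05% NP40, read after 60 min / Medium: DMEM plus 2% FBS / Measure: parasite load inhibition, % / Reagent: Tulahuen C4 trypomastigotes, 5000/well / Schedule: co-culture of at least 90 h after 3 h attachment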
Jurkat NFkB inh: inhibitors of induced NF-kB luciferase reporter, primary screen, TCR NF-kB activation inhibitor project, cell-based, luminescence, uHTS. 330,000 tested, 0.53% active. Jurkat, PMA/ionomycin-induced NF-kB luciferase reporter. inhibition, % at 4 µM; in the data active = inhibition above about 50%
HSF1 inh: HSF1 inhibitors in luciferase reporter cells, primary screen, cell-based, NIH3T3, luminescence; NIH3T3-HGL HSE-luciferase, MG132-induced, luminescence 8 h; stronger effect = lower value; activity change, negative = inhibition, % at 7.5 µM (by protocol); 300,000 tested, 0.77% active; AID 2098, 2009;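 active = more than half of replicate wells show activity change below -50%, luminescence cut by over half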;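 also: luciferase reports HSF-1 transcriptional activity via heat shock element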
Hits are given with their value.

For O=C(Nc1ccccc1)C12CC3CC(C1)CC(n1cnc([N+](=O)[O-])n1)(C3)C2 the results were GPR7 antagonist inactive, 697 NFkB inh inactive, HSF-1 act inactive, T cruzi repl 55, Jurkat NFkB inh inactive and HSF1 inh inactive.
For COc1cc(/C=N\NC(=O)c2ccc(Cn3cc(Br)c([N+](=O)[O-])n3)o2)cc(OC)c1O the results were GPR7 antagonist inactive, 697 NFkB inh inactive, HSF-1 act inactive, T cruzi repl inactive, Jurkat NFkB inh inactive and HSF1 inh inactive.
COC(=O)c1ccc(NC(=O)CN(Cc2ccc(Cl)cc2)S(C)(=O)=O)cc1 was read as GPR7 antagonist inactive, 697 NFkB inh inactive, HSF-1 act inactive, T cruzi repl inactive, Jurkat NFkB inh inactive and HSF1 inh inactive.
For O=C(NC1CCCCC1)C(c1ccc(F)cc1)N(C(=O)c1csnn1)C1CC1 (stereo not given) the results were GPR7 antagonist inactive, 697 NFkB inh inactive, HSF-1 act inactive, T cruzi repl inactive, Jurkat NFkB inh inactive and HSF1 inh inactive.
For O=C(O)CCC(=O)NCCn1c(-c2ccccc2)csc1=Nc1ccccc1 the results were GPR7 antagonist inactive, 697 NFkB inh inactive, HSF-1 act 69.5, T cruzi repl inactive, Jurkat NFkB inh inactive and HSF1 inh inactive.
Cc1cc(=O)c(C(=O)O)nn1-c1ccccc1F was read as GPR7 antagonist inactive, 697 NFkB inh inactive, HSF-1 act inactive, T cruzi repl inactive, Jurkat NFkB inh inactive and HSF1 inh inactive.
For CCn1nc(C)c(CN2CCCC(C(=O)c3cccc(OC(C)C)c3)C2)c1C (stereo not given) the results were GPR7 antagonist inactive, 697 NFkB inh inactive, HSF-1 act inactive, T cruzi repl 64.7, Jurkat NFkB inh inactive and HSF1 inh inactive.
For O=S(=O)(Nc1nc2ccccc2nc1Cl)c1ccc(Br)cc1 the results were GPR7 antagonist inactive, 697 NFkB inh inactive, HSF-1 act inactive, T cruzi repl inactive, Jurkat NFkB inh inactive and HSF1 inh -54.
Screening Cn1c(=O)c2c(nc(Oc3cccc(O)c3)n2C)n(C)c1=O returned GPR7 antagonist inactive, 697 NFkB inh inactive, HSF-1 act inactive, T cruzi repl inactive, Jurkat NFkB inh inactive and HSF1 inh -76.7.
`CCCCCNc1nc(-c2ccccc2)nc(-n2ccnc2)n1` gave GPR7 antagonist inactive, 697 NFkB inh inactive, HSF-1 act inactive, T cruzi repl 62, Jurkat NFkB inh inactive and HSF1 inh inactive.
For CC(C(=O)OCC(=O)c1ccc(Br)cc1)N1C(=O)C2C3CCC(C3)C2C1=O (stereo not given) the results were GPR7 antagonist inactive, 697 NFkB inh inactive, HSF-1 act inactive, T cruzi repl inactive, Jurkat NFkB inh inactive and HSF1 inh inactive.
Cc1ccc2cc(/C=N/NC(=O)c3ccc(F)cc3)c(Cl)nc2c1 was read as GPR7 antagonist inactive, 697 NFkB inh inactive, HSF-1 act inactive, T cruzi repl inactive, Jurkat NFkB inh inactive and HSF1 inh inactive.
`CNC(=O)c1ccsc1NC(=O)c1ccc(S(=O)(=O)N2CCCc3ccccc32)cc1` gave GPR7 antagonist inactive, 697 NFkB inh inactive, HSF-1 act inactive, T cruzi repl 56.7, Jurkat NFkB inh inactive and HSF1 inh inactive.
For O=C(Cn1cnc2ccccc21)N/N=C/c1ccccc1 the results were GPR7 antagonist inactive, 697 NFkB inh inactive, HSF-1 act inactive, T cruzi repl inactive, Jurkat NFkB inh inactive and HSF1 inh inactive.
CC(=O)Nc1ccc(S(=O)(=O)c2ccc([N+](=O)[O-])cc2)cc1 was read as GPR7 antagonist inactive, 697 NFkB inh inactive, HSF-1 act inactive, T cruzi repl 69.7, Jurkat NFkB inh inactive and HSF1 inh inactive.
O=C(/C=C/NNC(=O)c1ccccc1)c1ccc([N+](=O)[O-])cc1 was read as GPR7 antagonist inactive, 697 NFkB inh inactive, HSF-1 act inactive, T cruzi repl 61, Jurkat NFkB inh inactive and HSF1 inh inactive.
O=[N+]([O-])c1ccc(/C=N/N2CCN(c3ccncc3S(=O)(=O)N3CCCCC3)CC2)cc1 was read as GPR7 antagonist inactive, 697 NFkB inh inactive, HSF-1 act inactive, T cruzi repl inactive, Jurkat NFkB inh inactive and HSF1 inh inactive.
For O=C(N/N=C\c1ccc([N+](=O)[O-])o1)c1cncc(Br)c1 the results were GPR7 antagonist inactive, 697 NFkB inh inactive, HSF-1 act inactive, T cruzi repl 58.0, Jurkat NFkB inh inactive and HSF1 inh inactive.
Screening O=C(NCCCN1CCOCC1)c1onc(CSc2ccncc2)c1C(=O)NCCCN1CCOCC1 returned 697 NFkB inh inactive, HSF-1 act inactive, T cruzi repl inactive, Jurkat NFkB inh inactive and HSF1 inh inactive.
CC1=C(C(N)=O)C(c2cccnc2)n2nc(-c3cccc(C)c3)nc2N1 (stereo not given) was read as GPR7 antagonist inactive, 697 NFkB inh inactive, HSF-1 act inactive, T cruzi repl 66, Jurkat NFkB inh inactive and HSF1 inh inactive.
For COC(=O)CN1C(c2cccc(Cl)c2)=Nc2ccc(Cl)cc2C1c1ccccc1 (stereo not given) the results were GPR7 antagonist inactive, HSF-1 act 64.0, T cruzi repl inactive and HSF1 inh inactive.
`CC(C)CCNC(=O)CNC(=S)N(Cc1ccccc1)Cc1cccnc1` gave GPR7 antagonist inactive, 697 NFkB inh inactive, HSF-1 act inactive, T cruzi repl 61.0, Jurkat NFkB inh inactive and HSF1 inh inactive.
Screening Cc1ccccc1OC1CCN(C(=O)C2CCC(=O)N(C3CCCC3)C2)CC1 (stereo not given) returned GPR7 antagonist inactive, 697 NFkB inh inactive, HSF-1 act inactive, T cruzi repl inactive, Jurkat NFkB inh inactive and HSF1 inh inactive.
CN(Cc1cc(=O)n2ccsc2n1)C1CCCCC1 was read as GPR7 antagonist inactive, 697 NFkB inh inactive, HSF-1 act inactive, T cruzi repl inactive, Jurkat NFkB inh inactive and HSF1 inh inactive.
`CCCC[C@@H]1C=C(C(=O)O)[C@H](c2ccc(Cl)c(Cl)c2)N1S(=O)(=O)c1ccc(C)cc1` gave 697 NFkB inh inactive and Jurkat NFkB inh inactive.
`CC(=O)Nc1ccc(N=Nc2ccccc2)cc1` gave GPR7 antagonist inactive, 697 NFkB inh inactive, HSF-1 act 59.7, T cruzi repl inactive, Jurkat NFkB inh inactive and HSF1 inh inactive.
CC(C)Oc1cccc(C(=O)C2CCCN(Cc3cnn(C(C)C)c3)C2)c1 (stereo not given) was read as GPR7 antagonist inactive, 697 NFkB inh inactive, HSF-1 act inactive, T cruzi repl 78.3, Jurkat NFkB inh inactive and HSF1 inh inactive.
Screening Cc1ccc(S(=O)(=O)c2c(C(=O)c3ccccc3)cnc3cc4c(cc23)OCCO4)cc1 returned GPR7 antagonist inactive, 697 NFkB inh inactive, HSF-1 act inactive, T cruzi repl inactive, Jurkat NFkB inh inactive and HSF1 inh -66.

From PubChem BioAssay
